In ChEMBL document CHEMBL1212906, “Apoptotic effects of polyprenylated benzoylphloroglucinol derivatives from the twigs of Garcinia multiflora” (J Nat Prod, 2010) one finds Ratio, IC50 and Activity data, which are given here for 7 compounds.

The source made the active and inactive calls. The rule behind the calls is not given here.

One may read the IC50 as the concentration that inhibits the measured activity by half.

The nature of assay [1]: Induction of apoptosis in human HeLaC3 cells assessed as yellow fluorescent protein/cyan fluorescent protein emission ratio at 25 uM after 72 hrs by FRET assay. It is filed as functional, HeLa C3. The gist of the method: (§1)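 Caspase-3 FRET biosensor (CFP–DEVD–YFP) HeLa-C3 cells were grown in MEM with 10% FBS, penicillin and streptomycin at 37 °C in 5% CO2. 7500 cells per well were seeded and given compound after 12–16 h (DMSO stock ≥1000× working concentration). A YFP/CFP ratio ≤3 was scored as apoptosis. Triplicates, three repeats.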

Assay [2] is described as follows: Induction of apoptosis in human HeLaC3 cells assessed as yellow fluorescent protein/cyan fluorescent protein emission ratio at 100 uM after 72 hrs by FRET assay. It is filed as functional, HeLa C3. The essentials:
as §1

The nature of assay [3]: Induction of apoptosis in human HeLaC3 cells assessed as yellow fluorescent protein/cyan fluorescent protein emission ratio at 50 uM after 72 hrs by FRET assay. The class given is functional, HeLa C3. The gist of the method:
as §1

Assay [4] in a line: Cytotoxicity against human HeLa cells after 72 hrs by MTT assay. Background: Formazan colour is commonly taken as a measure of viable cells.
Assay [5] relates to HeLa C3. The experiment in a line: Induction of apoptosis in human HeLaC3 cells assessed as morphological changes at 100 uM after 24 to 72 hrs. It is filed as functional, cell-based. The gist of the method: (§2)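 Compound-treated HeLa-C3 biosensor cells were photographed under a microscope at 24, 48 and 72 h. Paclitaxel 500 nM was the positive control and untreated cells the negative control. Cell shrinkage and detachment from the plate were taken as apoptotic morphology.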

Assay [6] has as its system HeLa C3. The experiment in a line: Induction of apoptosis in human HeLaC3 cells assessed as morphological changes at 50 uM after 24 to 72 hrs. It is filed as functional, cell-based. The essentials: as §2
The test system of assay [7] is HeLa C3. As to the kind of experiment: Induction of apoptosis in human HeLaC3 cells at 25 uM after 72 hrs. It is filed as functional, cell-based. The essentials:
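Caspase-3 FRET biosensor (CFP–DEVD–YFP) HeLa-C3 cells were grown in MEM with 10% FBS, penicillin and streptomycin at 37 °C in 5% CO2. 7500 cells per well were seeded and given compound after 12–16 h (DMSO stock ≥1000× working concentration). Plates were excited at 440 nm, with emission read at 486 (CFP) and 535 (YFP) nm, for up to 72 h. A YFP/CFP ratio ≤3 was scored as apoptosis. Triplicates, three repeats.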

Assay [8] relates to HeLa C3. The experiment in a line: Induction of apoptosis in human HeLaC3 cells assessed as morphological changes at 25 uM after 24 to 72 hrs. The class given is functional, cell-based. The essentials: as §2

Take `O=C1c2c(O)cc(O)cc2O[C@H](c2ccc(O)cc2)[C@H]1c1c(O)cc(O)c2c(=O)cc(-c3ccc(O)c(O)c3)oc12` [MORELLOFLAVONE]: the Ratio in assay [1], in assay [2] and in assay [3] was >3 each time.
In turn, `C=C(C)C(O)C[C@H](C[C@@]12C[C@@H](CC=C(C)C)C(C)(C)[C@@](CC=C(C)C)(C(=O)C(C(=O)c3ccc(O)c(O)c3)=C1O)C2=O)C(=C)C` (stereo partly specified) [GARCIMULTIFLORONE E] returned a half-inhibitory concentration (IC50) in assay [4] of 14.3 µM. The Ratio is >3 in assay [1], “<=3” in assay [2] and >3 in assay [3]. For the same compound, in assay [5], the outcome was Active.
Consider `C=C(C)[C@H](CC=C(C)C)C[C@@]12C[C@@H](CC=C(C)C)C(C)(C)[C@@](CCC(C)(C)O)(C(=O)C(C(=O)c3ccc(O)c(O)c3)=C1O)C2=O` [GARCIMULTIFLORONE D], for which the IC50 in assay [4] was determined as 17.5 µM. The outcome in assay [6] was Active. For the same compound, the Ratio is >3 in assay [1], “<=3” in assay [2] and “<=3” in assay [3].
`C=C(C)[C@H](CC=C(C)C)C[C@@]12C[C@@H](CC(O)C(C)(C)O)C(C)(C)[C@@](CC=C(C)C)(C(=O)C(C(=O)c3ccc(O)c(O)c3)=C1O)C2=O` (stereo partly specified) [GARCIMULTIFLORONE F] came in with an IC50 in assay [4] of 14.9 µM. The outcome in assay [6] was Active. The Ratio is reported as >3 in assay [1], “<=3” in assay [2] and “<=3” in assay [3].
Regarding `C=C(C)[C@H](CC=C(C)C)C[C@@]12C[C@@H](CC=C(C)C)C(C)(C)[C@@](CC=C(C)C)(C(=O)C(C(=O)c3ccc(O)c(O)c3)=C1O)C2=O` [GUTTIFERONE F], in assay [6], the outcome was Active. Besides, the Ratio in assay [1] is recorded as >3; in assay [2], “<=3”; in assay [3], “<=3”.
Regarding `C=C(C)[C@H](CC=C(C)C)C[C@@]12C[C@@H](CC=C(C)C)C(C)(C)[C@@](CC(O)C(C)(C)O)(C(=O)C(C(=O)c3ccc(O)c(O)c3)=C1O)C2=O` (stereo partly specified), 23 µM corresponded to half-maximal inhibition in assay [4] (IC50). Moreover, the Ratio in assay [1], in assay [2] and in assay [3] was >3 throughout.
In the case of `CC(C)=CC[C@@H]1C[C@]23C[C@H](CC=C(C)C)C(C)(C)[C@](CC=C(C)C)(C(=O)C(C(=O)c4ccc(O)c(O)c4)=C2OC1(C)C)C3=O` [ISOXANTHOCHYMOL], the result in assay [7] and in assay [8] was Active. The Ratio result in assay [1] is “<=3”; in assay [2], >3; in assay [3], >3.
